In the library only some 2.5% were active in any assay of this set; here they are far more common.
GSTO1 counter – inhibitors of recombinant GSTO1, primary screen, counter-screen for RBBP9 inhibitor project, biochemical, fluorescence polarization; activity-based probe fluorescence polarization; inhibition, % at 5.96 µM; 1.1% of 300,000 active; AID 1974, 2009;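 active means inhibition above the campaign mean inhibition plus 3 SD, cut at about 35% in these data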;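 further: 0% = GSTO1-1 with DMSO and 100% = wells lacking GSTO1-1 enzyme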
Target sequence (P78417 whole entry, looked up): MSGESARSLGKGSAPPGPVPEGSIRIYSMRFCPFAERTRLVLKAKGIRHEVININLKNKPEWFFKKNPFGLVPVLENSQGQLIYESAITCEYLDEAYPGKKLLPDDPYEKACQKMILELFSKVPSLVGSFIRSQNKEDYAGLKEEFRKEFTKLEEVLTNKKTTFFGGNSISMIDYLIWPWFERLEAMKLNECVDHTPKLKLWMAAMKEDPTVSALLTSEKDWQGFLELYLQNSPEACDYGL
PRMT1 inh – PRMT1 methyltransferase inhibitors, primary screen, biochemical, fluorescence polarization | inhibition, % at 2.79 µM | Protein arginine N-methyltransferase 1 (Homo sapiens), Q99873 | recombinant PRMT1, activity-based probe fluorescence polarization | 1.3% of 370,000 active;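 active means inhibition above about 21% made by adding two undisclosed values, limit read from the data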
TDP2 inh – human TDP2 enzyme inhibitors, primary screen, biochemical, epi absorbance, recombinant enzyme; Tyrosyl-DNA phosphodiesterase 2 (Homo sapiens), O95551; T5PNP hydrolysis, p-nitrophenol absorbance 415 nm; inhibition, % at 12.8 µM; 0.34% of 370,000 active;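 active means inhibition above the mean of all tested compounds plus 3 SD, set per campaign, cut at about 25% in these data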;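 further: 0% = DMSO with enzyme and 100% = buffer with substrate but no TDP2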
Target sequence (O95551 whole entry, looked up): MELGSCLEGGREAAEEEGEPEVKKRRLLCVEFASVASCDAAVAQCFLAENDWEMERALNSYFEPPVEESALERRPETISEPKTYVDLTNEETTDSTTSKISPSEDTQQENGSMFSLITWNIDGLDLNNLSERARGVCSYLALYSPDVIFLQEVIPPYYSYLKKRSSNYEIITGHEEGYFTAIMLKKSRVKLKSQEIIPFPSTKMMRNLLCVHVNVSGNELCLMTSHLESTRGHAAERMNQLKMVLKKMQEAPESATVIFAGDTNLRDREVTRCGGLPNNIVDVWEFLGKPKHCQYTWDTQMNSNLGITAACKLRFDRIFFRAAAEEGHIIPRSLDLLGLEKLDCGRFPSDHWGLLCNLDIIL
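System – recombinant human TDP2 · Amount – 120 nM TDP2 per well · Buffer or medium – Mg2+-containing Tris-HCl buffer, pH 7.5 · Reagent – T5PNP substrate, 5 mM · Dosing – 12.8 µM single point, 1% DMSO · Incubation – 2 h at 37 °C · Measured by – epi absorbance · Read-out basis – percent inhibition · Benchmarks – high control without enzyme, low control DMSO plus TDP2 · Repeats – singlicate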
Fh CTSL1 inh – Fasciola hepatica cathepsin L1 inhibitors, primary screen, counter-screen for PFM18AAP inhibitor project, biochemical, QFRET, fluorogenic peptide substrate | recombinant F. hepatica cathepsin L1, Z-Leu-Arg-MCA fluorescence | inhibition, % at 5.96 µM | 0.49% of 300,000 active;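 active means inhibition above the mean of all tested compounds plus 3 SD, set per screening campaign, cut at about 17% in these data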;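 further: 0% = plate median of test compound wells and 100% = 1 µM Z-Phe-Ala-diazomethylketone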
PAD4 inh – human PAD4 inhibitors, primary screen, biochemical, fluorescence polarization, 1536-well format | recombinant PAD4, RCA probe fluorescence polarization | 0.41% of 330,000 active | AID 485272, 2010 | inhibition, % at 6.36 µM;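 active means percent inhibition above a cutoff equal to the mean of all tested compounds plus 3 SD, cut at about 15% in these data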;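 further: 0% = PAD4 with RCA probe and DMSO and 100% = probe without PAD4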
PAD4 FP conf – human PAD4 inhibitors, confirmation, biochemical, fluorescence polarization. shares compounds with PAD4 inh. recombinant PAD4, RCA probe fluorescence polarization. inhibition, % at 6.36 µM. 28% of 1,200 active. AID 488796, 2010;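 active means mean inhibition across replicates above the hit cutoff set by the earlier primary screen, cut at about 15% in these data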;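 further: inhibitors block active-site labeling by the probe so polarization falls; 0% = PAD4 with probe and DMSO and 100% = probe without PAD4 enzyme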
PRMT1 inh conf – PRMT1 methyltransferase inhibitors, confirmation, biochemical, fluorescence polarization, triplicate | shares compounds with PRMT1 inh | recombinant His-PRMT1, activity-based probe fluorescence polarization | inhibition, % at 2.79 µM | 42% of 3,300 active | AID 687036, 2013;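 active means mean inhibition across replicates above the hit cutoff derived for the earlier primary screen, cut at about 22% in these data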
TDP2 inh conf – human TDP2 enzyme inhibitors, retest, confirmation, biochemical, epi absorbance, recombinant enzyme | shares compounds with TDP2 inh | absorbance read-out | inhibition, % at 12.8 µM | 22% of 1,100 active; in the data active means inhibition above about 25%;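 further: 0% = vehicle with enzyme and 100% = no enzyme buffer only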
* = called active by the depositor; · = not tested or not shown; ! = not active in a repeat.

SMILES	GSTO1 counter	PRMT1 inh	TDP2 inh	Fh CTSL1 inh	PAD4 inh	PRMT1 inh conf	others
CCCSc1cc(NCCOC(=O)CCC)c([N+](=O)[O-])c2nonc12	13.4	20.9	4.2	1.5	4.5	·
COc1ccc(/C=N/Nc2nnc(C)n2N)cc1OC	34.1	-1.5	53.8*	1.2	25.4*	·	PAD4 FP conf=5.2;TDP2 inh conf=-3.2
CCOC(=O)[C@]12CCCC=C1N(Cc1ccc(OC)cc1)C(=O)[C@@H]2CC(=O)N1CCN(C(=O)c2ccco2)CC1	·	2.9	-6.3	·	·	·
O=C(Nc1nc(=O)c2ccccc2s1)c1ccc(F)cc1	2.3	48.3*	13.3	-1.1	16.1*	·	PAD4 FP conf=0.8
Oc1ccc(NC(=S)Nc2ccccc2)cc1	7.7	7.8	24.6*!	-1.2	21.5*!	·	PAD4 FP conf=1.6;TDP2 inh conf=-4.0
CCCCCn1nnnc1C1(C)Cn2nccc2C(=O)N1Cc1ccco1 (centres undefined)	·	1.3	-3.7	·	·	·
COC(=O)[C@]12C[C@H](CC(=O)NCc3cccc(C(F)(F)F)c3)C(=O)N(Cc3cccc4ccccc34)C1=C[C@H](C1CCCC1)O[C@@H]2C	·	-0.2	3.8	·	·	·
N=c1c2c(ccn1Cc1ccccc1)Oc1ccc3ccccc3c1C2c1ccccc1 (centres undefined)	·	-2.5	-1.6	·	·	·
COc1ccc(CN2CCC(CNC(=O)NC(C)C)CC2)cc1	·	-3.0	-18.7	·	·	·
CC1(C)Cc2c(C#N)c(N)n(-c3ccccc3)c(=S)c2CO1	-0.3	5.6	7.5	-0.5	2.0	·
COc1ccc(C2c3cc(OC)c(OC)cc3CCN2C2CC(=O)N(c3ccccc3)C2=O)cc1OC (centres undefined)	1.7	41.5*	-18.4	-1.9	-6.4	5.2
COc1ccc(-n2ccnc(SCC(=O)NCc3ccc(C)cc3)c2=O)cc1Cl	0.7	35.5*	16.9	1.7	-7.6	20.9
CC(=O)Nc1ccc(C=NNc2ccc([N+](=O)[O-])cc2S(=O)(=O)Nc2ccccc2C(=O)O)cc1	·	7.2	-20.0	·	-4.2	·
C=CCNC(=O)c1ccc(Cl)cc1Cl	-2.1	-0.3	1.4	0.8	-0.5	·
COc1ccc(-n2c(COc3ccccc3)nnc2SCC(=O)Nc2ccc(OCc3ccccc3)cc2)cc1	·	7.1	-8.6	·	·	·
COc1ccc(OC)c(S(=O)(=O)Oc2ccc(N)c3ccccc23)c1	35.0*	19.3	33.1*	-5.4	21.4*	·	PAD4 FP conf=-9.8;TDP2 inh conf=-0.1
CC1=NN(c2ccc(Cl)cc2)C(=O)C1	36.1*	7.8	57.6*	-2.6	30.6*	·	PAD4 FP conf=3.1;TDP2 inh conf=6.4
CCOC(=O)N1CCN(C(=O)C[C@H]2C[C@@]3(C(=O)OC)C(=C[C@H](C4CCCC4)O[C@@H]3C)N(Cc3cccc4ccccc34)C2=O)CC1	·	-0.5	-6.5	·	·	·
COc1ccc(OC)c(C2C(C#N)=C(N)Oc3c2c(C)nn3-c2ccc(C)cc2)c1 (centres undefined)	34.8*	-1.3	59.8*	-3.6	54.1*	·	PAD4 FP conf=4.8;TDP2 inh conf=9.4
O=C(CCl)N=c1sccn1Cc1cccc2ccccc12	·	4.5	6.8	·	·	·
CCN(CC)C(=O)CC[C@H]1CC[C@]2(CCCN(Cc3ccc(OC)cc3)C2)O1	·	-3.2	5.9	·	·	·
Cc1nnc(N/N=C/c2cc([N+](=O)[O-])c(N3CCC(C)CC3)cc2N2CCC(C)CC2)n1N	32.3	3.5	53.1*	1.9	44.0*	·	PAD4 FP conf=2.8;TDP2 inh conf=-14.2
O=C1CC(Sc2ncccn2)C(=O)N1c1ccccc1C(F)(F)F (centres undefined)	12.7	51.1*	-13.0	0.2	1.6	5.5
O=C(NN1C(=O)/C(=C/C=C/c2ccco2)SC1=S)c1ccccc1O	-15.8	41.9*	23.9	2.6	-26.6	32.1*
CCOc1ccc(N2C(=O)CC(Sc3n[nH]c(-c4ccccc4)n3)C2=O)cc1 (centres undefined)	-0.4	32.2*	-0.4	-2.8	2.0	51.6*
SMILES	GSTO1 counter	PRMT1 inh	TDP2 inh	Fh CTSL1 inh	PAD4 inh	PRMT1 inh conf	others
COc1ccc(-n2c(COc3ccccc3)nnc2SCC(=O)Nc2ccccc2-c2ccccc2)cc1	·	-0.6	-16.0	·	·	·
CCOC(=O)CC(S(=O)(=O)c1ccccc1)S(=O)(=O)c1ccccc1	·	78.9*	2.1	·	·	58.0*
Cc1cc(=O)oc2cc(NC(=O)c3cccc(S(C)(=O)=O)c3)ccc12	0.9	5.0	-14.6	0.2	19.1*	·	PAD4 FP conf=19.6*
CSc1ccc(/C=N/NC(=O)CNc2ccc3ccccc3c2)cc1	-4.8	28.8*	-6.9	2.4	-2.2	11.3
Cc1cc(C)nc(N/N=C/C2=C(N3CCOCC3)C(=C\c3ccc(Cl)cc3)/CC2)n1	3.2	9.6	10.0	3.1	-7.8	·
CCCC1C2CN(C(C)C)CC=C2C(C#N)=C(N)C1(C#N)C#N (centres undefined)	-3.1	70.1*	-3.7	0.1	25.5*	22.1*	PAD4 FP conf=11.7
CCc1nnc(N/N=C/c2ccc(N3CCC(C)CC3)c([N+](=O)[O-])c2)n1N	17.7	1.3	68.0*	-6.9	29.2*	·	PAD4 FP conf=3.5;TDP2 inh conf=12.4
COc1ccc(NC(=S)Nc2ccccc2)cc1	2.9	-3.8	3.2	-6.0	0.1	·
CC1=NN(c2ccccc2)C(=O)/C1=C/c1cccs1	55.0*	2.9	70.5*	-2.9	34.9*	·	PAD4 FP conf=1.2;TDP2 inh conf=22.1
Cc1ccc(S(=O)(=O)Nc2ccc3c(c2)C(=O)c2ccccc2-3)cc1	·	-5.6	1.2	·	·	·
CCCCNC(=O)CC1SC(=NCC)N(CC)C1=O (centres undefined)	0.7	3.7	10.9	1.8	0.1	·
CCN1CCSc2ccc(C(=O)NCc3ccc(OC(C)C)cc3)cc21	-0.9	11.0	-2.5	0.0	-1.9	·
Cc1nc(COC(=O)c2ccc(CO)cc2)cs1	0.5	-2.8	-0.7	0.6	2.5	·
O=C(O)CNC(=O)CC1S/C(=N/N=C2\CSC(=O)N2)NC1=O (centres undefined)	9.0	38.3*	-4.5	0.7	7.2	21.6*
Fc1cccc(Cc2c(-c3ccco3)nc3ccc(Br)cn23)c1	·	34.1*	-1.5	·	·	10.5
Cc1ccc(S(=O)(=O)NC(C)(C)C)cc1C(=O)OC(C)C(=O)NC1CC1 (centres undefined)	4.7	-2.9	14.6	1.0	0.2	·
COC(=O)CN(C#N)c1nc(C)cc(C)n1	4.5	0.0	1.8	8.0	-4.6	·
O=C(NCc1cccs1)C1CCN(S(=O)(=O)c2ccc([N+](=O)[O-])cc2)CC1	·	-2.8	1.6	·	·	·

Assay outcomes as filed in PubChem.
